These results are taken from ChEMBL document CHEMBL1139721, “Inhibition of P-glycoprotein-mediated multidrug efflux by aminomethylene and ketomethylene analogs of reversins” (Bioorg Med Chem Lett, 2006).

For this test, the system named is K562/R7. Description: Inhibition of P-glycoprotein-mediated daunorubicin efflux in K562/R7 cells at 10 uM relative to control. The format is cell-based. The settings on record: Homo sapiens. The procedure, abridged:
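K562/R7 human leukemic cells with high P-glycoprotein expression, 1 million per mL RPMI 1640, incubated 1 h at 37 °C with daunorubicin (10 μM final) with or without inhibitor at 10 µM. Cells washed twice in ice-cold PBS, held on ice, then read by flow cytometry. Activity expressed relative to cyclosporin A (2 μM final, set as 100%). Duplicates, at least three separate experiments; SD reported.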

Peptide text beside a SMILES is read from it. * marks the point of attachment. Cbz = O=C(OCc1ccccc1)*; Boc = CC(C)(C)OC(=O)*; OcHex = C1CCC(O*)CC1; OBn = c1ccc(CO*)cc1; OtBu = CC(C)(C)O*

`O=C(CCC(=O)N[C@@H](CCC(=O)OCc1ccccc1)C(=O)OCc1ccccc1)N[C@@H](CCC(=O)OCc1ccccc1)C(=O)OCc1ccccc1`: the inhibition turned out to be 93.7%.
For `CC(C)C(OC(=O)CC[C@H](NCCCC(=O)N[C@@H](CCC(=O)OCc1ccccc1)C(=O)OCc1ccccc1)C(=O)OCc1ccccc1)C(C)C` the value was 54.7%; for `CC(C)C(OC(=O)CC[C@@H](C(=O)OCc1ccccc1)N(CCCC(=O)N[C@@H](CCC(=O)OCc1ccccc1)C(=O)OCc1ccccc1)CCCC(=O)N[C@@H](CCC(=O)OCc1ccccc1)C(=O)OCc1ccccc1)C(C)C`, 3.35%; for `O=C(CCC(=O)N[C@@H](CCC(=O)OC1CCCCC1)C(=O)OCc1ccccc1)N[C@@H](CCC(=O)OCc1ccccc1)C(=O)OCc1ccccc1`, 94.5%.
For `CC(C)(C)OC(=O)N[C@@H](CCC(=O)OC1CCCCC1)C(=O)N[C@@H](CCCCNC(=O)OCc1ccccc1)C(=O)OC(C)(C)C` (Boc-Glu(OcHex)-Lys(Cbz)-OtBu) the value was 85.4%; for `O=C(CCCN[C@@H](CCC(=O)OC1CCCCC1)C(=O)OCc1ccccc1)N[C@@H](CCC(=O)OCc1ccccc1)C(=O)OCc1ccccc1`, 98.3%; for `CC(C)(C)OC(=O)N[C@@H](CC(=O)OCc1ccccc1)C(=O)N[C@@H](CCCCNC(=O)OCc1ccccc1)C(=O)OC(C)(C)C` (Boc-Asp(OBn)-Lys(Cbz)-OtBu), 72.7%.
On to `CC(C)C(OC(=O)CC[C@H](NC(=O)OC(C)(C)C)C(=O)N[C@@H](CCCCNC(=O)OCc1ccccc1)C(=O)OC(C)(C)C)C(C)C`, for which the inhibition was 52.7%.
For `CC(C)(C)OC(=O)N[C@@H](CCC(=O)OCc1ccccc1)CN[C@@H](CCCCNC(=O)OCc1ccccc1)C(=O)OC(C)(C)C` the value was 79.1%.
In turn, `CC(C)(C)OC(=O)N[C@H](CN[C@@H](CCCCNC(=O)OCc1ccccc1)C(=O)OC(C)(C)C)CC(=O)OCc1ccccc1` yielded an inhibition of 74.1%.
Turning to `O=C(CCCN[C@@H](CC(=O)OCc1ccccc1)C(=O)OCc1ccccc1)N[C@@H](CCC(=O)OCc1ccccc1)C(=O)OCc1ccccc1`, the inhibition worked out at 82.2%.
As for `CC(C)(C)OC(=O)N[C@@H](CC(=O)OCc1ccccc1)C(=O)CCC(=O)N[C@@H](CCCCNC(=O)OCc1ccccc1)C(=O)OC(C)(C)C`, the inhibition stood at 86.6%.

Usually inhibition stands for the share of the control response that was lost under treatment.
